Data on 38 sequences can be found in the array DNA melting data of Ke et al. (doi:10.1101/2024.01.08.574731).

A short description of data set [1]: folding enthalpy; higher = less favourable; fluorescence melt of hairpins on a sequencing array, two-state fit. The note with it: sodium 0.088 M. A digest of the protocol:
(§1)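 Cy3 signals were normalised both to pre-quench Cy3 and to control constructs. They came from library hairpins carrying annealed Cy3 and quencher oligos on a sequenced MiSeq flow cell, imaged in 50 mM Na-HEPES pH 8.0, 25 mM NaCl, in 2.5 °C steps up to 60 °C. Bootstrapped two-state fits gave melting temperature and folding enthalpy, and four replicates were combined by inverse variance. Fitted temperatures were then raised by 9.35 °C to match UV melts.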

Data set [2] in a line: melting temperature; fluorescence melt of hairpins on a sequencing array, two-state fit, raised by 9.35 °C to match UV melts. The note with it: sodium 0.088 M. A digest of the protocol: as §1

With GATCGGGATTCCGATC ((((((....)))))), the folding enthalpy in data set [1] was -39.7 kcal/mol. Also, the Tm in data set [2] stood at 57.5 °C.
With GATCGGGCACCCGATC ((((((....)))))), the folding enthalpy in data set [1] is -39.9 kcal/mol. Moreover, in data set [2], the Tm was determined as 64.6 °C.
Take GATCGGGCATCCGATC ((((((....)))))): the folding enthalpy in data set [1] was -41.9 kcal/mol. The Tm in data set [2] worked out at 63.3 °C.
GATCGGGCCGCCGATC ((((((....)))))): the folding enthalpy in data set [1] was -37.2 kcal/mol. The Tm in data set [2] is 59.1 °C.
For the sequence GATCGGGCTTCCGATC ((((((....)))))), the folding enthalpy in data set [1] is -41.2 kcal/mol. For the same sequence, the Tm in data set [2] turned out to be 59.4 °C.
In the case of GATCGGGGAAACCCAATC (((.(((....))).))), the folding enthalpy in data set [1] is -20.8 kcal/mol. In addition, the Tm in data set [2] is 32.8 °C.
Turning to GATCGGGTACCGATC ((((((...)))))), in data set [1], the folding enthalpy was -44.7 kcal/mol. Further, the Tm in data set [2] stood at 67.5 °C.
Taken in the same sequence, the figures for GATCGGGTTCCCGATC ((((((....)))))) were -42.5 kcal/mol and 62.8 °C.
On to GATCGGGTTCCGATC ((((((...)))))), for which, in data set [1], the folding enthalpy was -39.1 kcal/mol. Also, the Tm in data set [2] was 56.8 °C.
Consider GATCGGTACTCCGATC ((((((....)))))), for which the folding enthalpy in data set [1] is -38.3 kcal/mol. For the same sequence, in data set [2], the Tm came out at 59.3 °C.
For the sequence GATCGGTCACCCGATC ((((((....)))))), the folding enthalpy in data set [1] was -31.4 kcal/mol. Further, in data set [2], the Tm was determined as 56.4 °C.
For the sequence GATCGGTCATCCGATC ((((((....)))))), the folding enthalpy in data set [1] is -39.7 kcal/mol. Also, the Tm in data set [2] stood at 59.4 °C.
Taken in the same sequence, the figures for GATCGGTCCCCGATC ((((((...)))))) were -44.8 kcal/mol and 57.4 °C.
Taken in the same sequence, the figures for GATCGGTCGCCCGATC ((((((....)))))) were -54.5 kcal/mol and 57.4 °C.
GATCGGTCGTCCGATC ((((((....)))))): the folding enthalpy in data set [1] was -40.9 kcal/mol. Besides, in data set [2], the Tm was 60.2 °C.
With GATCGGTGCCCGATC ((((((...)))))), in data set [1], the folding enthalpy is -40.8 kcal/mol. Besides, in data set [2], the Tm turned out to be 58 °C.
GATCGGTGCTCCGATC ((((((....)))))): the folding enthalpy in data set [1] is -40.8 kcal/mol. For the same sequence, the Tm in data set [2] turned out to be 57.9 °C.
Regarding GATCGGTGGCCGATC ((((((...)))))), in data set [1], the folding enthalpy was -33.8 kcal/mol. The Tm in data set [2] was determined as 55.9 °C.
Taken in the same sequence, the figures for GATCGGTTACCGATC ((((((...)))))) were -36.1 kcal/mol and 59.3 °C.
Regarding GATCGGTTGGCCGATC ((((((....)))))), the folding enthalpy in data set [1] was -42 kcal/mol. The Tm in data set [2] worked out at 60.9 °C.
Taken in the same sequence, the figures for GATCGGTTTCCCGATC ((((((....)))))) were -40.4 kcal/mol and 57.1 °C.
For the sequence GATCGTAAATACGATC ((((((....)))))), the folding enthalpy in data set [1] was -38.9 kcal/mol. In addition, the Tm in data set [2] was found to be 53 °C.
Turning to GATCGTAAGCACGATC ((((((....)))))), the folding enthalpy in data set [1] is -36.4 kcal/mol. The Tm in data set [2] amounted to 53.9 °C.
As for GATCGTAATAACGATC ((((((....)))))), the folding enthalpy in data set [1] was -37 kcal/mol. Further, the Tm in data set [2] was found to be 53.9 °C.
GATCGTACCTACGATC ((((((....)))))): the folding enthalpy in data set [1] was -50.5 kcal/mol. Moreover, the Tm in data set [2] came out at 55.6 °C.
In the case of GATCGTAGAGACGATC ((((((....)))))), the folding enthalpy in data set [1] was -25.4 kcal/mol. For the same sequence, in data set [2], the Tm was 51.9 °C.
In the case of GATCGTAGCAACGATC ((((((....)))))), the folding enthalpy in data set [1] is -38.6 kcal/mol. Also, the Tm in data set [2] stood at 54.7 °C.
For the sequence GATCGTAGTCACGATC ((((((....)))))), the folding enthalpy in data set [1] is -36.1 kcal/mol. Further, in data set [2], the Tm was 54.1 °C.
Turning to GATCGTATACACGATC ((((((....)))))), in data set [1], the folding enthalpy was -38.4 kcal/mol. The Tm in data set [2] was 53.9 °C.
Turning to GATCGTATCGACGATC ((((((....)))))), in data set [1], the folding enthalpy is -35 kcal/mol. The Tm in data set [2] amounted to 55.2 °C.
GATCGTATGACGATC ((((((...)))))): the folding enthalpy in data set [1] was -34 kcal/mol. The Tm in data set [2] was determined as 55.6 °C.
Regarding GATCGTATGCACGATC ((((((....)))))), the folding enthalpy in data set [1] was -26.1 kcal/mol. Besides, the Tm in data set [2] came to 54.5 °C.
Taken in the same sequence, the figures for GATCGTATTAACGATC ((((((....)))))) were -37.1 kcal/mol and 55.9 °C.
As to GATCGTATTTACGATC ((((((....)))))), the folding enthalpy in data set [1] was -42.5 kcal/mol. In addition, the Tm in data set [2] stood at 57.6 °C.
GATCGTCAAGACGATC ((((((....)))))): in data set [1], the folding enthalpy is -37.5 kcal/mol. Besides, in data set [2], the Tm stood at 58.7 °C.
With GATCGTCACAACGATC ((((((....)))))), in data set [1], the folding enthalpy is -39.3 kcal/mol. In data set [2], the Tm turned out to be 56.9 °C.
Taken in the same sequence, the figures for GATCGTCACGACGATC ((((((....)))))) were -43.1 kcal/mol and 57.8 °C.
Consider GATCGTCAGAACGATC ((((((....)))))), for which the folding enthalpy in data set [1] was -35.2 kcal/mol. The Tm in data set [2] came to 55.1 °C.
